We go through one molecule from ChEMBL document CHEMBL3992568, “Discovery of Antimalarial Azetidine-2-carbonitriles That Inhibit P. falciparum Dihydroorotate Dehydrogenase” (ACS Med Chem Lett, 2017).

Series [1] is described as follows: Initial concentration in CD-1 mouse at 1 mg/kg, iv or 5 mg/kg, po administered as single dose. It is filed as ADME, organism-based. The conditions noted are these: in vivo. Put shortly:
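Female CD-1 mice, single dose. Oral formulation: 70% PEG300/30% (5% dextrose in water) at 0.5 mg/mL. Intravenous formulation: 5% DMSO/10% cremophor/85% water at 0.25 mg/mL. Parameters from non-compartmental analysis.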

A further series deals with Mus musculus. Nature of the series: Dose normalized AUC (0 to infinity) in CD-1 mouse at 5 mg/kg, po administered as single dose. The conditions noted are these: in vivo. It counts as ADME, organism-based.

Where only a bound is given, the exact number is not on record here.

For `CCCNC(=O)N1[C@H](C#N)[C@H](c2ccc(-c3ccc(C(F)(F)F)c(C(F)(F)F)c3)cc2)[C@H]1CO`, the C0 in series [1] turned out to be 4.9 µM. Further, the AUC/dose with Mus musculus was greater than 54.3 µM·h.
